Assay results published in ChEMBL document CHEMBL4706681, “New 2-Pyrazoline and Hydrazone Derivatives as Potent and Selective Monoamine Oxidase A Inhibitors” (J Med Chem, 2021).
The source made the active and inactive calls. The calls are words filed in the database; no cut-off is given here.

How the values were obtained:
[1] = target: T1, Amine oxidase [flavin-containing] A (Homo sapiens, UniProt P21397); experiment: Inhibition of recombinant human MAO-A expressed in baculovirus infected BTI insect cells using p-tyramine as substrate incubated for 30 mins by Amplex red reagent based fluorescence analysis
T1 sequence (P21397 whole entry): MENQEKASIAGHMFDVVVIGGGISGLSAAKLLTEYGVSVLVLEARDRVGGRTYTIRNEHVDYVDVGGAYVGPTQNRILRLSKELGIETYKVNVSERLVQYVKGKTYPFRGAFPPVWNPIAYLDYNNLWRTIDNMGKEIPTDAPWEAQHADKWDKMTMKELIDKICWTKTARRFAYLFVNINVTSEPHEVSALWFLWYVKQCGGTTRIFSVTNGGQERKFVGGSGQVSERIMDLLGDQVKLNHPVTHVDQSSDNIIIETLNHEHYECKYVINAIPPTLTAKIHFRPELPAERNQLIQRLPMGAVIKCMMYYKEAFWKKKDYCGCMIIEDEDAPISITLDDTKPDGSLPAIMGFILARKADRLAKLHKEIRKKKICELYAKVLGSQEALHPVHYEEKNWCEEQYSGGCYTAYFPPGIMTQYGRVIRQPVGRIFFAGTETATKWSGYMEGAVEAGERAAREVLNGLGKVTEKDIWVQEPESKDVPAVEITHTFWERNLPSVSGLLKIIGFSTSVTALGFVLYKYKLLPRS

[2] = target: T2, Amine oxidase [flavin-containing] B (Homo sapiens, UniProt P27338); experiment: Inhibition of recombinant human MAO-B expressed in baculovirus infected BTI insect cells using p-tyramine as substrate incubated for 30 mins by Amplex red reagent based fluorescence analysis; format: cell-based
T2 sequence (P27338 whole entry): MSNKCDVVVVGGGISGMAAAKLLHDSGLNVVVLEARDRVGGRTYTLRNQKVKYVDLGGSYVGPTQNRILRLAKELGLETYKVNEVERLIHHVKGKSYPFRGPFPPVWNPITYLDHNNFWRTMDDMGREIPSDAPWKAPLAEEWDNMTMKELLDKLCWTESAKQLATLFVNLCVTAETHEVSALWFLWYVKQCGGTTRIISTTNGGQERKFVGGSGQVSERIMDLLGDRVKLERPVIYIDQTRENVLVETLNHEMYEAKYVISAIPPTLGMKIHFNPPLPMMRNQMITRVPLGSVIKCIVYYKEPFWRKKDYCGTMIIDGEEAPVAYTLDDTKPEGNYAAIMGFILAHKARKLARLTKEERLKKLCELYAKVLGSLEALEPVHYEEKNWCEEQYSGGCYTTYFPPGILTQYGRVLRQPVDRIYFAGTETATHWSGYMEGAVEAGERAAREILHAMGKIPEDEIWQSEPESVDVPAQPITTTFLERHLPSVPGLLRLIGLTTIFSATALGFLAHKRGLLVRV

[3] = Selectivity index, ratio of Ki for inhibition of recombinant human MAO-A to Ki for inhibition of recombinant human MAO-B using p-tyramine as substrate
[4] = target: T1, Amine oxidase [flavin-containing] A; experiment: Reversible inhibition of human MAO-A assessed as residual enzyme activity at 4 fold IC50 incubated for 15 mins and measured 24 hrs post dialysis by dialysis method relative to control; conditions: 24.25 h, time 1455 min
Procedure, shortened: (§1)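 Dialysed (MWCO 12 000) at 4 °C for 24 h against 100 mM potassium phosphate pH 7.4, 5% sucrose, buffer changed twice. Dialysed and undialysed mixtures assayed together; residual activity from triplicates.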

[5] = target: T1, Amine oxidase [flavin-containing] A; experiment: Reversible inhibition of human MAO-A assessed as residual enzyme activity at 4 fold IC50 incubated for 15 mins and measured before dialysis by dialysis method relative to control; procedure, shortened: as §1
[6] = target: T2, Amine oxidase [flavin-containing] B; experiment: Reversible inhibition of human MAO-B assessed as residual enzyme activity at 4 fold IC50 incubated for 15 mins and measured before dialysis relative to control; procedure, shortened: as §1
[7] = target: T2, Amine oxidase [flavin-containing] B; experiment: Reversible inhibition of human MAO-B assessed as residual enzyme activity at 4 fold IC50 incubated for 15 mins and measured 24 hrs post dialysis relative to control; conditions: 24.25 h, time 1455 min; procedure, shortened: as §1
[8] = Cytotoxicity against human HepG2 cells assessed as cell viability at 7.5 uM incubated for 2 hrs by MTT assay relative to control; format: cell-based; conditions: read-out: Activity
Procedure, shortened: (§2)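 HepG2 human hepatoma cells; viability read by MTT assay, with 0.1% DMSO as vehicle control. Viability given as % of control, mean ± SEM (n = 3); p < 0.05 taken as significant.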

[9] = Cytotoxicity against human HepG2 cells assessed as cell viability at 15 uM incubated for 2 hrs by MTT assay relative to control; format: cell-based; conditions: read-out: Activity; procedure, shortened: as §2
[10] = Cytotoxicity against human HepG2 cells assessed as cell viability at 30 uM incubated for 2 hrs by MTT assay relative to control; format: cell-based; conditions: read-out: Activity; procedure, shortened: as §2
[11] = Permeability of compound in PBS/EtOH buffer (70:30) at 25 ug/ml incubated for 16 hrs by UV plate reader based PAMPA-BBB
Mus musculus [12] = experiment: Antidepressant-like activity in CD1 mouse assessed as reduction in immobility time at 30 mg/kg, po administered via gavage as single dose measured after 1 hr by Porsolt-forced swim test; format: functional, organism-based
Mus musculus [13] = experiment: Antidepressant-like activity in CD1 mouse assessed as reduction in immobility time at 30 mg/kg, po administered via gavage for 7 days and measured 1 h post last dose by Porsolt-forced swim test; format: functional, organism-based; conditions: time 7.0 day
Procedure, shortened: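 Male albino CD-1 mice (20–25 g), 12 h light/dark, food and water ad libitum. Dosed by oral gavage once daily for 7 days in 200 μL 0.5% CMC; vehicle-only controls. […] Forced swim test run 1 h after the last dose. Immobility scored every 60 s over 6 min; n = 8–12.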

[14] = Ex vivo inhibition of MAOA in CD1 mouse brain homogenates assessed as MAOA level at 30 mg/kg, po administered as single acute dose via gavage and measured after 1 hr by monoamine oxidase assay (reference value: 0.40 +/- 0.012 nmol/min/mg); format: functional
[15] = Ex vivo inhibition of MAOA in CD1 mouse brain homogenates assessed as 5-HT levels at 30 mg/kg, po administered as single acute dose via gavage and measured after 1 hr by ELISA kit method (reference value: 0.80 +/- 0.006 ug/g); format: functional
[16] = Ex vivo inhibition of MAOA in CD1 mouse brain homogenates assessed as dopamine levels at 30 mg/kg, po administered as single acute dose via gavage and measured after 1 hr by ELISA kit method (reference value: 7.08 +/- 0.58 ug/g); format: functional
[17] = Ex vivo inhibition of MAOA in CD1 mouse brain homogenates assessed as assessed as inhibition of 5-HT deamination by measuring 5-HIAA metabolite levels at 30 mg/kg, po administered as single acute dose via gavage and measured after 1 hr by HPLC analysis (reference value: 0.28 +/- 0.011 ug/g); format: functional
[18] = Ex vivo inhibition of MAOA in CD1 mouse brain homogenates assessed as assessed as inhibition of dopamine deamination by measuring DOPAC metabolite levels at 30 mg/kg, po administered as single acute dose via gavage and measured after 1 hr by HPLC analysis (reference value: 1.22 +/- 0.2 ug/g); format: functional
[19] = Ex vivo inhibition of MAOA in CD1 mouse brain homogenates assessed as MAOA level at 30 mg/kg, po administered as subchronic dose via gavage for 7 days and measured 1 hr post last dose by monoamine oxidase assay (reference value: 0.40 +/- 0.005 nmol/min/mg); format: functional; conditions: time 7 day
[20] = Ex vivo inhibition of MAOA in CD1 mouse brain homogenates assessed as 5-HT levels at 30 mg/kg, po administered as subchronic dose via gavage for 7 days and measured 1 hr post last dose by ELISA kit method (reference value: 0.78 +/- 0.01 ug/g); format: functional; conditions: time 7 day
[21] = Ex vivo inhibition of MAOA in CD1 mouse brain homogenates assessed as inhibition of 5-HT deamination by measuring 5-HIAA metabolite levels by using at 30 mg/kg, po administered as subchronic dose via gavage for 7 days and measured 1 hr post last dose by HPLC analysis (reference value: 0.18 +/- 0.01 ug/g); format: functional; conditions: time 7 day
[22] = Effect on locomotor activity in CD1 mouse assessed as total distance traveled at 30 mg/kg, po administered via gavage for 7 days by open field test; format: ADME, organism-based; conditions: in vivo, 168 h, time 7 day
Procedure, shortened: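 Each mouse placed in the centre of a 50 × 50 × 30 cm black box and video-tracked; total distance travelled over 5 min; n = 8–10.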

COc1ccc(C2CC(c3ccccc3)=NN2C(=O)Cn2c(=O)oc3ccccc32)cc1OC (centres undefined)
Ki [1]: 9 nM | Ki [2]: 20000 nM | Ratio Ki [3]: 4.55 10^-5No_unit | Activity [4]: 94% | Activity [5]: 23.11% | Activity [6]: 78.9% | Activity [7]: 94.8% | viability at 2 h, 7.5 µM [8]: 90.4% | viability at 2 h, 15 µM [9]: 88.2% | viability at 2 h, 30 µM [10]: 85.3% | Papp at 16 h, 25 ug/ml [11]: 9.44 ×10⁻⁶ cm/s | Activity (Mus musculus [12]): inactive | Activity (Mus musculus [13]): Active | Activity [14]: 0.28 nmol/min/mg | Activity [15]: 0.91 µg/g | Activity [16]: 7.08 µg/g | Activity [17]: 0.32 µg/g | Activity [18]: 1.23 µg/g | Activity [19]: 0.27 nmol/min/mg | Activity [20]: 1.04 µg/g | Activity [21]: 0.24 µg/g | Activity [22]: Non-Toxic

COc1ccccc1/C=C/C(=N\NC(=O)Cn1c(=O)oc2ccc(Cl)cc21)c1ccccc1
Ki [1]: 1 nM | Ki [2]: 2750 nM | Ratio Ki [3]: 7.27 10^-5No_unit | Activity [4]: 92.24% | Activity [5]: 19.55% | Activity [6]: 77.29% | Activity [7]: 97% | viability at 2 h, 7.5 µM [8]: 91.3% | viability at 2 h, 15 µM [9]: 89% | viability at 2 h, 30 µM [10]: 87.7% | Papp at 16 h, 25 ug/ml [11]: 14.6 ×10⁻⁶ cm/s

NCCc1ccc(O)c(O)c1 [DOPAMINE]
Papp at 16 h, 25 ug/ml [11]: 0.32 ×10⁻⁶ cm/s

CCn1cc(C(=O)O)c(=O)c2cc(F)c(N3CCNC(C)C3)c(F)c21 (centres undefined) [LOMEFLOXACIN]
Papp at 16 h, 25 ug/ml [11]: 0.99 ×10⁻⁶ cm/s

COc1ccc(C2=NN(C(=O)Cn3c(=O)oc4ccccc43)C(c3ccccc3Cl)C2)cc1 (centres undefined)
Ki [1]: 1 nM | Ki [2]: 1250 nM | Ratio Ki [3]: 8 10^-4No_unit | Activity [4]: 90.16% | Activity [5]: 18.11% | Activity [6]: 78.2% | Activity [7]: 91.5% | viability at 2 h, 7.5 µM [8]: 91.2% | viability at 2 h, 15 µM [9]: 90% | viability at 2 h, 30 µM [10]: 85% | Papp at 16 h, 25 ug/ml [11]: 11 ×10⁻⁶ cm/s | Activity (Mus musculus [12]): Active | Activity (Mus musculus [13]): Active | Activity [14]: 0.25 nmol/min/mg | Activity [15]: 0.98 µg/g | Activity [16]: 7.1 µg/g | Activity [17]: 0.35 µg/g | Activity [18]: 1.24 µg/g | Activity [19]: 0.24 nmol/min/mg | Activity [20]: 1.19 µg/g | Activity [21]: 0.31 µg/g | Activity [22]: Non-Toxic

COc1ccccc1C(/C=C/c1ccccc1Cl)=N/NC(=O)Cn1c(=O)oc2ccc(Cl)cc21
Ki [1]: 1 nM | Ki [2]: 9270 nM | Ratio Ki [3]: 1.08 10^-4No_unit | Activity [4]: 93.26% | Activity [5]: 21.91% | Activity [6]: 77.22% | Activity [7]: 93.41% | viability at 2 h, 7.5 µM [8]: 92.1% | viability at 2 h, 15 µM [9]: 90.6% | viability at 2 h, 30 µM [10]: 87.4% | Papp at 16 h, 25 ug/ml [11]: 14 ×10⁻⁶ cm/s

NCCNC(=O)c1ccc(Cl)cn1 [LAZABEMIDE]
Ki [1]: > 250000 nM | Activity [4]: 97% | Activity [5]: 11% | Activity [6]: 89% | Activity [7]: 99% | viability at 2 h, 7.5 µM [8]: 92.4% | viability at 2 h, 15 µM [9]: 89.7% | viability at 2 h, 30 µM [10]: 85.6%

COc1cccc(C2CC(c3ccccc3)=NN2C(=O)Cn2c(=O)oc3ccccc32)c1 (centres undefined)
Ki [1]: 8 nM | Ki [2]: 8250 nM | Ratio Ki [3]: 0.00097 | Activity [4]: 91.74% | Activity [5]: 24.55% | Activity [6]: 85% | Activity [7]: 92.25% | viability at 2 h, 7.5 µM [8]: 96.2% | viability at 2 h, 15 µM [9]: 88.3% | viability at 2 h, 30 µM [10]: 77.3% | Papp at 16 h, 25 ug/ml [11]: 8.9 ×10⁻⁶ cm/s | Activity (Mus musculus [12]): inactive | Activity (Mus musculus [13]): Active | Activity [14]: 0.31 nmol/min/mg | Activity [15]: 0.88 µg/g | Activity [16]: 7.08 µg/g | Activity [17]: 0.32 µg/g | Activity [18]: 1.23 µg/g | Activity [19]: 0.29 nmol/min/mg | Activity [20]: 1.01 µg/g | Activity [21]: 0.24 µg/g | Activity [22]: Non-Toxic

C[C@]12CC[C@@H]3c4ccc(O)cc4CC[C@H]3[C@@H]1CC[C@@H]2O [ESTRADIOL]
Papp at 16 h, 25 ug/ml [11]: 9.99 ×10⁻⁶ cm/s
